Results on 9 compounds are retold here after ChEMBL document CHEMBL1145753, “Identification of a potent and selective 5-HT(6) antagonist: one-step synthesis of (E)-3-(benzenesulfonyl)-2- (methylsulfanyl)pyrido[1,2-a]pyrimidin-4-ylidenamine from 2-(benzenesulfonyl)-3,3-bis(methylsulfanyl)acrylonitrile” (J Med Chem, 2003).

As a reminder, the pIC50 is the IC50 on a negative log10 scale, so that one unit is a factor of ten. The pKd is the negative decadic logarithm of the Kd, by convention in mol/L.

Assay [1] concerns the target 5-hydroxytryptamine receptor 6 (Homo sapiens, UniProt P50406). The assay is described as follows: Binding affinity towards 5-hydroxytryptamine 6 receptor using [3H]- LSD as radioligand. A digest of the protocol: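 Membranes from HEK293 cells expressing recombinant human 5-HT6 receptor. Displacement of [3H]LSD binding measured; IC50 derived.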
Assay [2] has as its target T1, Cytochrome P450 3A4 (Homo sapiens, UniProt P08684). The assay is described as follows: Inhibition of recombinant human Cytochrome P450 3A4 with BFC. It counts as ADME. The gist of the method: (§1)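 Recombinant human CYP enzymes with fluorogenic substrates. CYP1A2: 3-cyano-7-ethoxycoumarin deethylation. CYP2C9: 7-methoxy-4-trifluoromethylcoumarin dealkylation. CYP2D6: 3-[2-(N,N-diethyl-N-methylamino)ethyl]-7-methoxy-4-methylcoumarin demethylation. CYP3A4: benzoylresorufin or 7-benzyloxy-4-trifluoromethylcoumarin dealkylation, tested separately. IC50 for metabolism inhibition reported as mean ± SEM (n = 7).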

The next assay has as its target T2, Cytochrome P450 1A2 (Homo sapiens, UniProt P05177).
T2 sequence (P05177 whole entry): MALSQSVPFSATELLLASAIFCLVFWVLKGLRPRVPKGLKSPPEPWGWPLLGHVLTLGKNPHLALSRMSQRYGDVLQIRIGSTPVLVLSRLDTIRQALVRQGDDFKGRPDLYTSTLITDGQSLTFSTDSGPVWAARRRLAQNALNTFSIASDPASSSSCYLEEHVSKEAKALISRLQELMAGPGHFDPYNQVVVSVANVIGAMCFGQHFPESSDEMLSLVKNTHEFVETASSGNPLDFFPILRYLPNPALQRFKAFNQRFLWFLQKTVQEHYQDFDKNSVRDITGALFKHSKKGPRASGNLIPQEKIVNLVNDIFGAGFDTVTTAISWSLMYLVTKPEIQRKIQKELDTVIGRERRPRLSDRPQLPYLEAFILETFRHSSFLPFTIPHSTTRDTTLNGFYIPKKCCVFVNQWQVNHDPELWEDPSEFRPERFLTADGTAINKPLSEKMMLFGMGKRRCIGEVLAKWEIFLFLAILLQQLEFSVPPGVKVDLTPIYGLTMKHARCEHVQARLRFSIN
Description: Inhibition of recombinant human Cytochrome P450 1A2. It counts as ADME. A digest of the protocol:
as §1

Assay [3] in a line: Apparent dissociation constant was determined. A digest of the protocol: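 Human 5-HT6 receptor expressed in HEK293 cells with coexpressed Gα15, read out as 5-HT-stimulated Ca2+ mobilization. 5-HT EC50 was measured without antagonist and with increasing antagonist concentrations. Dose ratio is EC50 with antagonist divided by EC50 for 5-HT alone. Schild plot of log(dose ratio − 1) vs −log[antagonist]. Triplicate points; experiment repeated at least twice.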

The target of the next assay is Cytochrome P450 2C9 (Homo sapiens, UniProt P11712). Description: Inhibition of recombinant human Cytochrome P450 2C9. It counts as ADME. The gist of the method:
as §1

Assay [4] deals with T1, Cytochrome P450 3A4. Description: Inhibition of recombinant human Cytochrome P450 3A4 with BzRes. It counts as ADME. The gist of the method: as §1
Another assay deals with Cytochrome P450 2D6 (Homo sapiens, UniProt P10635). Description: Inhibition of recombinant human Cytochrome P450 2D6. It counts as ADME. A digest of the protocol: as §1
Assay [5] addresses Cytochrome P450 2C19 (Homo sapiens) (UniProt P33261). The assay is described as follows: Inhibition of recombinant human Cytochrome P450 2C19.

pIC50, pKd: −log10 of the molar value. A value given as a limit tells only on which side of the number the result lay.

Chain of 5-hydroxytryptamine receptor 6 (P50406 whole entry): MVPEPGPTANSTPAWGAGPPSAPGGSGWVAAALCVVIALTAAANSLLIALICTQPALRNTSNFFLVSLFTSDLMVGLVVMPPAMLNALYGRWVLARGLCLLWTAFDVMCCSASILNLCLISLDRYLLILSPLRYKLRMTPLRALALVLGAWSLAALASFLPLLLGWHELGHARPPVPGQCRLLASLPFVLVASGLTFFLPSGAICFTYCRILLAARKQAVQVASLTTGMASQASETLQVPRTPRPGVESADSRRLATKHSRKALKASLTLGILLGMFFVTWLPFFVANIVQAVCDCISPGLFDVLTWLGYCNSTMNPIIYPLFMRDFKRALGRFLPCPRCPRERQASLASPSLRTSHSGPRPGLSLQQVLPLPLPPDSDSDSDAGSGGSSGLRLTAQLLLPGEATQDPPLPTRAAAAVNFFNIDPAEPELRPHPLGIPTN
T1 sequence (P08684 whole entry): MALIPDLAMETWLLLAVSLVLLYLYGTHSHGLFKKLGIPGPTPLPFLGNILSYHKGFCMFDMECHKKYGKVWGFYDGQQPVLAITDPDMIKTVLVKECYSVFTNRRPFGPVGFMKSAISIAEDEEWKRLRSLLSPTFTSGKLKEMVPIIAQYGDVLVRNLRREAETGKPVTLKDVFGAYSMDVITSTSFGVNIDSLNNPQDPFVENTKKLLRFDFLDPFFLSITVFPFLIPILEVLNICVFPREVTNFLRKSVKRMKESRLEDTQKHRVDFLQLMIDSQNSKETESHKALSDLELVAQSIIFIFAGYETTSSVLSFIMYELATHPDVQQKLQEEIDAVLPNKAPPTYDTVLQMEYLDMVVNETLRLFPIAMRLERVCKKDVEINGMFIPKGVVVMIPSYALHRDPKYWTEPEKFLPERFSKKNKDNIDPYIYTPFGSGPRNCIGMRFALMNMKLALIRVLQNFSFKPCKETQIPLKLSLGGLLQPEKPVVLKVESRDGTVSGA
Chain of Cytochrome P450 2C19 (Homo sapiens) (P33261 whole entry, looked up): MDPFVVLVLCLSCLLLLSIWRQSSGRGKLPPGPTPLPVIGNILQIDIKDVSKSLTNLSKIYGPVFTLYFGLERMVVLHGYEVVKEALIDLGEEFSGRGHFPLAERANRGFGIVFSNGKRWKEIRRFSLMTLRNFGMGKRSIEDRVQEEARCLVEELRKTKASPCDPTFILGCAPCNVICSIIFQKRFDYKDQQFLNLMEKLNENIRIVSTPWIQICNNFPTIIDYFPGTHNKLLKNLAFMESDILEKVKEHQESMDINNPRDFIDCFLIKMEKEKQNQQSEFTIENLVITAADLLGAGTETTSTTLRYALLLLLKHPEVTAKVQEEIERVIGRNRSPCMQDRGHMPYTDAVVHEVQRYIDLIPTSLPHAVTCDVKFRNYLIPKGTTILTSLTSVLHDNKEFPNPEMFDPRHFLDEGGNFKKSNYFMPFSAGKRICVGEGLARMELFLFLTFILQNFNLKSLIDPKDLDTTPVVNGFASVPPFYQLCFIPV
Chain of Cytochrome P450 2D6 (P10635 whole entry): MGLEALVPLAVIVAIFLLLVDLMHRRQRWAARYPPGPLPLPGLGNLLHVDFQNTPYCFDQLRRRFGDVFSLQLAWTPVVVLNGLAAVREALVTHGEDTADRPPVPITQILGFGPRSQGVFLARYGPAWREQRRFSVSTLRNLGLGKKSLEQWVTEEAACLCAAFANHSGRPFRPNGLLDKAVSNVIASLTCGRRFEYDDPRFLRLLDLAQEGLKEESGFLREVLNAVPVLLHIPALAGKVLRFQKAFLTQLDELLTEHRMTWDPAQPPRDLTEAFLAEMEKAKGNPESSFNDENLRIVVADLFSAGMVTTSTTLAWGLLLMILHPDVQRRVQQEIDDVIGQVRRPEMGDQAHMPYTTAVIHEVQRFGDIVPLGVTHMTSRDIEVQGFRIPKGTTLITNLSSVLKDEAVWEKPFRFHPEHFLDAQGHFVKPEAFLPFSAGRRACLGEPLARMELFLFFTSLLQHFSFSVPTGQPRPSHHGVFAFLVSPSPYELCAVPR
Chain of Cytochrome P450 2C9 (P11712 whole entry): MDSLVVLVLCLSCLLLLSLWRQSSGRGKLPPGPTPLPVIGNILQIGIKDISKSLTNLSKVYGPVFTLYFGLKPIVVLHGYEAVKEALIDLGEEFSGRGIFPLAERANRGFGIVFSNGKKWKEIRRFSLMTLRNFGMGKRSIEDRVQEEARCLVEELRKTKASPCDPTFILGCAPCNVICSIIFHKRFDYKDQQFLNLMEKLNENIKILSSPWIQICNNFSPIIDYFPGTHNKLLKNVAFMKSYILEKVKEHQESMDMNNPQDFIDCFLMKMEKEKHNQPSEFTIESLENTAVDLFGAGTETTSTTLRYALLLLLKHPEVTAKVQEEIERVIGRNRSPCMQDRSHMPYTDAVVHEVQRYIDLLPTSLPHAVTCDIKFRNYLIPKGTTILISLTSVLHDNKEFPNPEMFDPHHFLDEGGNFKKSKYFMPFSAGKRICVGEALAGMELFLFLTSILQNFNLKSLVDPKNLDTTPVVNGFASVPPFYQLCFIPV

On to `CCc1ccn2c(=N)c(S(=O)(=O)c3ccccc3)c(SC)nc2c1`, for which the pIC50 in assay [1] is 7.15.

As for `N#C/C(=C\Nc1ccccn1)S(=O)(=O)c1ccccc1`, in assay [1], the pIC50 is 6.28.

Consider `CSc1nc2c(Br)cc(C)cn2c(=N)c1S(=O)(=O)c1ccccc1`, for which the pIC50 in assay [1] was 6.57.

Regarding `CSc1nc2c3ccccc3ccn2c(=N)c1S(=O)(=O)c1ccccc1`, the pIC50 in assay [1] was 7.16.

Consider `CSc1nc2ccccn2c(=N)c1S(=O)(=O)c1ccccc1`, for which the pIC50 on Cytochrome P450 3A4 [2] is less than 4.40; in assay [1] it was 8.40; at Cytochrome P450 1A2 it was less than 4.40; at Cytochrome P450 2C9, 4.62; on Cytochrome P450 3A4 [4], less than 4.40; on Cytochrome P450 2D6, less than 4.40. Further, the pIC50 in assay [5] was 6.07. Besides, in assay [3], the negative logarithm of the Kd (pKd) is 8.33.

`CCCS(=O)(=O)c1c(SC)nc2ccccn2c1=N` showed a pIC50 in assay [1] of 5.45.

The compound `CSc1nc2ccc(F)cn2c(=N)c1S(=O)(=O)c1ccccc1` gave a pIC50 in assay [1] of 7.06.

Regarding `CSc1nc2ccccn2c(=N)c1S(=O)(=O)c1ccc2ccccc2c1`, the pIC50 in assay [1] is 7.10.

Compound `CNc1cc(NS(=O)(=O)c2ccc(N)cc2)nc(NC)n1` gave a pIC50 in assay [1] of 7.58.
